TCR CD3 inh = blocks the human TCR-CD3 interaction; TAMRA-labeled TCR probe fluorescence, biochemical; actives 0.37% (n = 360,000); inhibition, % at 9.4 µM; in the data active = inhibition above about 19%;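 note: recombinant mutant TCR 2C K166C tagged with TAMRA read by polarization; 0% = receptor in buffer alone and 100% = receptor with positive control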
Tn7 DDE FP = inhibitors of Tn7 peptide binding to human fibrin DD(E); P02675; FP displacement of FITC-Tn7 peptide from fibrin DD(E); 0% = median of compound wells per plate; inhibition, % at 8.3 µM; actives 0.13% (n = 370,000);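 active = inhibition above the mean of compounds falling within the control limits plus 3 SD of them, cut at about 14% in these data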;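 note: 0% = plate median of compound wells and 100% = 10 µM Aha-Tn7 peptide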
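Measure: % inhibition scaled between sample-field median and high-control FP; Test system: human fibrin DD(E); Quantity: 2 µM final DD(E) protein; Doses: one dose, 8.3 µM nominal; Schedule: compound with protein 10 min, then 3 h after probe, room temperature; Detection: fluorescence polarization; Medium: Tris buffer with calcium and detergent, pH 7.8.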
DDE Tn6 FP inh = DD(E)-Tn6 binding inhibition, primary FP screen; P02675; Fibrin DD(E) TRITC-Tn6 fluorescence polarization displacement; inhibition, % at 8.3 µM; actives 0.21% (n = 370,000);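 active = inhibition above a per-campaign cutoff: mean of compounds within control limits plus 3 SD, cut at about 15% in these data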;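 note: 0% = median of all compound wells on the plate and 100% = blocking peptide control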
ABHD4 inh = inhibits mouse alpha/beta hydrolase domain 4; purified mABHD4, FP-Rh probe fluorescence polarization; actives 0.54% (n = 370,000); inhibition, % at 8.92 µM; Q8VD66;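 active = inhibition exceeding the mean over every tested compound plus 3 SD, cut at about 30% in these data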;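 note: 0% = plate median of compound wells and 100% = S159A mutant with DMSO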
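Assay system: mABHD4 protein; medium: HEPES pH 7.0, NaCl, Pluronic buffer; dosing: 8.92 µM, single dose; schedule: 45 min + 60 min at 25 °C; signal: FP readout, ex 525 nm / em 598 nm; read-out: normalized percent inhibition of probe labeling; repeats: single replicate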
HTRA1 inh = inhibitors of human serine peptidase HTRA1; Q92743; recombinant HTRA1, FP-rhodamine activity-based probe, fluorescence polarization; inhibition, % at 5.96 µM; actives 0.5% (n = 340,000); AID 504803; in the data active = inhibition above about 36%;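 note: 0% = enzyme with DMSO and 100% = wells lacking enzyme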
Target sequence (Q92743 whole entry, looked up): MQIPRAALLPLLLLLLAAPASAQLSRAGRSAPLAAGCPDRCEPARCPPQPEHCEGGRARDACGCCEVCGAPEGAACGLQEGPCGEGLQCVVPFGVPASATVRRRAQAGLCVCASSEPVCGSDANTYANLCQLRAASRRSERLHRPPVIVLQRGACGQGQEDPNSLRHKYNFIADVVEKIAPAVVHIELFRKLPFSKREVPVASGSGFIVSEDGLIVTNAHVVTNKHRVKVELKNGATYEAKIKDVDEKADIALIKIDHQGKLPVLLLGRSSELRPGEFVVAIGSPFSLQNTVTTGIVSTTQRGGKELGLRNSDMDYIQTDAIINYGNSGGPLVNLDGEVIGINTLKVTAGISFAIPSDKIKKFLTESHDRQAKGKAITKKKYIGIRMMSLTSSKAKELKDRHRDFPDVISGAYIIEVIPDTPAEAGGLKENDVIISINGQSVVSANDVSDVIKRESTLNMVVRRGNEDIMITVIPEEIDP
ABHD4 confirm = confirmation of mouse ABHD4 inhibitors. shares compounds with ABHD4 inh. actives 55% (n = 1,800). AID 720658. inhibition, % at 8.92 µM. purified mABHD4, FP-Rh probe fluorescence polarization;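 active = mean inhibition across replicates above the hit cutoff set in the primary screen, cut at about 30% in these data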;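 note: 0% = wild-type ABHD4 with DMSO and 100% = catalytically dead S159A mutant with DMSO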
An asterisk follows results filed as active; x = not tested or not shown; ! = repeats disagree. Hits are enriched below; roughly 1.3% of the tested compounds scored in any of these assays.

SMILES | TCR CD3 inh | Tn7 DDE FP | DDE Tn6 FP inh | ABHD4 inh | HTRA1 inh | ABHD4 confirm
O=C1/C(=C/c2ccco2)SC(=S)N1CCC(=O)N1CCCCC1CCO (stereo unspecified) | 0.9 | 0.2 | -1.3 | 29.7* | 27.0 | 3.6
COc1ccc(C2Nc3ccc(Br)cc3C(c3ccccc3)N2CC(=O)O)cc1 (stereo unspecified) | 5.6 | -2.0 | -0.7 | 11.4 | 0.7 | x
Cc1ccccc1N=Cc1ccc[nH]1 | -10.2 | -3.5 | -4.0 | -4.5 | 1.4 | x
CC1Cc2ccccc2N1CC(=O)c1c(N)n(Cc2ccccc2)c(=O)n(C)c1=O (stereo unspecified) | -1.7 | 4.7 | -3.9 | 4.1 | 5.2 | x
COc1cccc(/C=C2/SC(=S)N(CCCC(=O)Nc3ccc(O)cc3)C2=O)c1 | -3.3 | -0.5 | -0.5 | -28.6 | -10.6 | x
O=C(O)CCCN1C(=O)/C(=C/C=C/c2ccco2)SC1=S | 8.9 | -3.4 | 3.4 | 42.9* | 26.4 | 9.8
Nc1ccc(O)cc1C(=O)OCC(=O)C12CC3CC(CC(C3)C1)C2 | -5.9 | -3.4 | -1.4 | 52.4* | 25.8 | 35.3*
Cc1cccc(CSc2nnc(-c3ccccn3)n2N)c1 | 4.0 | 1.1 | 0.6 | 35.8* | 0.1 | 10.8
O=C(O)c1[nH]c2ccccc2c1C(c1c(F)cccc1Cl)c1c(C(=O)O)[nH]c2ccccc12 | 9.9 | -3.3 | -1.0 | 42.1* | -3.0 | 50.0*
CC1CCC/C(=N/Nc2nc3ccccc3s2)C1 (stereo unspecified) | 3.5 | -6.4 | -4.8 | 37.9* | 12.7 | 5.9
C=CCN1C(=O)C(Cc2ccc(OCC)cc2)S/C1=N\N=C\c1cccs1 (stereo unspecified) | -0.4 | 3.1 | -6.2 | -12.0 | -25.7 | x
CCCCNc1c(-c2ccc(OC)c(SC3CCCCC3)c2)nc2ccc(C)cn12 | -3.5 | -2.1 | 3.1 | 33.1*! | -1.4 | 37.1*
CCCCNc1c(-c2ccc(-c3ccc(C(C)=O)cc3)c(OC)c2)nc2cc(C)ccn12 | 6.2 | 4.7 | -8.8 | 46.1* | -7.1 | 55.5*
COc1cccc(-n2sc3c(c2=S)-c2cc(OC)ccc2NC3(C)C)c1 | 1.3 | 2.0 | 2.5 | -1.7 | 15.8 | x
NC(Cc1ccc(Cl)cc1)c1csc(Nc2ccc(C(F)(F)F)cn2)n1 (stereo unspecified) | 6.0 | 0.2 | -1.9 | 32.3* | x | 30.3*
Oc1ccc(CNc2ccccc2C(F)(F)F)c2cccnc12 | x | 0.6 | -0.7 | 17.1 | x | x
O=C(O)c1ccccc1-c1ccccc1C(=O)NCc1ccccc1Cl | -4.5 | -3.5 | -8.0 | -1.0 | -4.5 | x
CCOc1ccc(S(=O)(=O)Nc2cccc(C(=O)NCCCn3ccnc3)c2)cc1 | 0.4 | -4.4 | 8.1 | 2.8 | 4.8 | x
COC(=O)CCC(=O)Nc1ccc(N=Nc2ccccc2)cc1 | -3.0 | 7.0 | 4.4 | 2.3 | -5.3 | x
CC(=O)N1CCN(c2ccc(NCc3ccc(C)s3)cc2)CC1 | -3.1 | 2.7 | 4.4 | 21.9 | 24.4 | x
O=C(N1CCc2ccccc2C1)n1cc(C(O)(c2ccccc2)c2ccccc2)nn1 | x | 5.2 | -2.7 | 85.9* | x | 69.0*
C(=C\c1ccccc1)/CN1CCN(C(c2ccccc2)c2ccccc2)CC1 | -0.3 | -5.3 | -2.3 | 95.2* | -6.5 | 4.2
O=C1C=C(c2ccccc2)C(=O)N1Nc1ccccc1 | 2.0 | -4.3 | 5.4 | 30.8* | -0.3 | 23.7
COc1ccc2nc(-n3c(O)c(C4=c5ccccc5=NC4=O)[nH]c3=S)sc2c1 | -0.4 | 5.2 | -1.4 | 51.6* | 29.7 | 168.6*
Cc1ccc(C(=O)COC(=O)C2CC3CCCC(C2)C3=O)cc1[N+](=O)[O-] (stereo unspecified) | -2.3 | -0.8 | 2.1 | 42.1* | -7.0 | 3.0
SMILES | TCR CD3 inh | Tn7 DDE FP | DDE Tn6 FP inh | ABHD4 inh | HTRA1 inh | ABHD4 confirm
Cc1ccc(CNC(=O)c2c(-c3ccccc3Cl)noc2C)cc1 | -6.9 | 0.3 | -4.2 | 6.6 | 7.2 | x
CCCOc1ccc2c(c1)C(=NN=C(N)N)c1cc(OCCC)ccc1-2 | 6.2 | -3.6 | 1.3 | 38.0* | 14.0 | 51.1*
CCCCNc1c(-c2ccc(OC)c(SC(C)CC)c2)nc2cc(C)ccn12 (stereo unspecified) | -6.4 | 5.4 | -0.3 | 44.2* | 9.3 | 64.8*
COc1ccccc1OCC(=O)NCCNC(=O)COc1ccccc1OC | 8.3 | -1.7 | 9.5 | 2.1 | 1.5 | x
COc1cccc(C2CC(c3ccc(NS(C)(=O)=O)cc3)=NN2C(=O)c2ccccc2)c1OC (stereo unspecified) | 1.1 | -4.8 | 0.4 | 43.7* | -10.3 | 55.4*
CC1CC(C)C(=O)C(C(CC2CC(=O)NC(=O)C2)OC(=O)CC(=O)c2ccccc2)C1 (stereo unspecified) | 1.2 | 5.9 | 11.5 | 60.0* | 2.1 | 15.1
c1ccc(-c2nc3ccccc3[nH]2)nc1 | 10.2 | -4.2 | -5.9 | 6.0 | 20.8 | x
Fc1ccc(N2N=C(c3cccs3)CC2c2ccccc2)cc1 (stereo unspecified) | 1.5 | -0.1 | 1.2 | 0.5 | -19.1 | x
COc1ccccc1/C=C1\SC(=O)N(CCC(=O)NNC(=O)c2ccccc2Cl)C1=O | 5.0 | 0.4 | 2.6 | 2.7 | 4.0 | x
O=C(COC(=O)c1ccccc1NC(=O)c1ccccc1)c1ccc([N+](=O)[O-])cc1 | 9.7 | 0.8 | 3.8 | 0.2 | -1.4 | x
O=C(/C=C/Nc1ccc(Nc2ccccc2)cc1)c1cccs1 | -0.5 | 3.6 | -3.6 | 33.5* | 32.8 | -1.5
COc1ccc2c(c1)c1ccc3c(c1n2C)C(=O)C=CC3=O | 6.7 | 6.4 | -15.8 | 66.6* | 22.8 | 68.3*
Nc1nnnn1CC(=O)N/N=C/c1cc([N+](=O)[O-])ccc1O | 2.6 | 11.3 | -5.9 | -3.4 | -4.2 | x
O=C(Nc1nccs1)C(Br)C(Br)c1ccccc1 (stereo unspecified) | 0.1 | 0.6 | 4.4 | -3.8 | -7.0 | x
CCOC(=O)c1c(C)oc2c1c(C=NCC1CCCO1)c(O)c1ccccc12 (stereo unspecified) | -7.0 | 4.0 | 8.9 | 20.9 | 7.8 | x
Cc1occc1C(=O)NNC(=O)Nc1ccc(F)cc1F | 2.1 | -1.1 | 1.8 | -0.1 | -1.5 | x
Cc1ccc2c(c1)c(Sc1ccccc1)c(CC(=O)O)n2C | -2.4 | -5.5 | 5.9 | 30.3* | 0.6 | 34.6*
CCC(C)Sc1cc(-c2nc3ccc(C)cn3c2NCc2ccccc2)ccc1OC (stereo unspecified) | 2.3 | -4.1 | -0.3 | 42.5* | 14.1 | 36.4*
Cc1ccc(-c2csc(NS(=O)(=O)c3cccc(F)c3)n2)o1 | 5.6 | -2.1 | -6.7 | 30.2* | 14.5 | 25.9

Screening results from PubChem.
